# Experimental data taken from ChEMBL document CHEMBL3351805, “Giffonins A-I, antioxidant cyclized diarylheptanoids from the leaves of the hazelnut tree (Corylus avellana), source of the Italian PGI product "Nocciola di Giffoni"” (J Nat Prod, 2015).
# Legend:
# [1] = tested on: Plasma; assay: Antioxidant activity in human plasma assessed as H2O2-induced lipid peroxidation at 10 uM after 30 mins by TBARS assay; format: functional, cell-free
# Method in brief: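 Fresh plasma from medication-free human donors, incubated 30 min at 37 °C with compound (final 0.1–100 μM; DMSO <0.05% final) plus 2 mM H₂O₂. Stopped on ice, then mixed with an equal volume of cold 20% TCA in 0.6 M HCl and spun. Supernatant heated 15 min with 0.12 M TBA in 0.26 M Tris pH 7.0. TBARS read at 532 nm (ε = 156 000 M⁻¹ cm⁻¹). n=3 independent experiments.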
# [2] = tested on: Plasma; assay: Antioxidant activity in human plasma assessed as H2O2/Fe2+-induced lipid peroxidation at 10 uM after 30 mins by TBARS assay; format: functional, cell-free
# Method in brief: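 Reaction stopped on ice; TCA/HCl precipitation, centrifugation at 1200g. Supernatant boiled 15 min with thiobarbituric acid in Tris pH 7.0. A532 converted to TBARS via ε = 156 000 M⁻¹ cm⁻¹. Three independent experiments; paired Student's t test.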
SMILES,inhibition [1],inhibition [2]
COc1c2cc(c(OC)c1O)Oc1ccc(cc1)CCC(=O)CC/C=C\2,64.3%,63.2%
O=C1/C=C/CCc2ccc(O[C@@H]3O[C@H](CO)[C@@H](O)[C@H](O)[C@H]3O)c(c2)-c2cc(ccc2O[C@@H]2OC[C@H](O)[C@H](O)[C@H]2O)CC1,12.6%,18.1%
COc1c2cc(c(OC)c1O)Oc1ccc(cc1)CC[C@@H](O)/C=C/C=C\2,37.6%,35.5%
COc1c2cc(c(OC)c1O)Oc1ccc(cc1)CCC(=O)C[C@@H](O)/C=C\2,12.1%,12%
COc1cc(/C=C/C(=O)CC(=O)/C=C/c2ccc(O)c(OC)c2)ccc1O,19.2%,18.6%
COc1c2cc(c(OC)c1O)Oc1ccc(cc1)[C@@H](O)CC(=O)CC/C=C/2,2.2%,7.3%
COc1c2cc(c(OC)c1O)Oc1ccc(cc1)CCC(=O)CC/C=C/2,8.1%,36.8%
COc1c(O)cc2cc1Oc1ccc(cc1)CC[C@@H](O)/C=C/C=C\2,55.8%,50.6%
COc1c2cc(c(OC)c1O)Oc1ccc(cc1)CCCC[C@@H](O)/C=C\2,20.8%,30.8%
COc1c2cc(c(OC)c1O)Oc1ccc(cc1)CC[C@@H](O)CC/C=C\2,16.4%,28.2%
